Laboratory results as given in ChEMBL document CHEMBL3853346, “Synthesis of arylated coumarins by Suzuki-Miyaura cross-coupling. Reactions and anti-HIV activity” (Bioorg Med Chem, 2016).
≈ marks a conversion by molar mass, not a printed value.

How the values were obtained:
[1] = Selectivity index, ratio of CC50 for human MT-4 cells to IC50 for HIV-2 ROD infected in human MT-4 cells; assay type: functional, MT4
In short: (§1)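 Selectivity index is CC50 in mock-infected MT-4 cells divided by IC50 against HIV-1 IIIB or HIV-2 ROD. Both values come from parallel 5-day MTT assays in the same plates.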

[2] = Cytotoxicity against human MT4 cells assessed as reduction in cell viability after 5 days by MTT assay; assay type: toxicity, cell-based
In short: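 Mock-infected MT-4 cells (6 x 10⁵ cells/mL) were run in parallel with the infected series. Serial 5-fold compound dilutions were tested in triplicate wells, with culture medium in place of virus. Viability was measured by MTT at day 5. CC50 is the concentration that reduces viability of mock-infected cells by 50%.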

[3] = test system: Human immunodeficiency virus 1; experiment: Antiviral activity against HIV-1 3B infected in human MT-4 cells assessed as protection against virus induced cytopathic effect after 5 days by MTT assay; assay type: functional, cell-based; settings: Human immunodeficiency virus 1, 3B, MT4, 120 h
In short: (§2)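 MT-4 cells, exponentially growing, resuspended at 6 x 10⁵ cells/mL and infected with HIV-1 IIIB or HIV-2 ROD at 100-300 CCID50. Test compounds added as serial 5-fold dilutions in triplicate wells at the start. Untreated infected and mock-infected controls included. Viability read by MTT spectrophotometrically 5 days post-infection. EC50 is the concentration giving 50% protection from virus-induced cytopathic effect.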

[4] = Antiviral activity against HIV-2 ROD infected in human MT-4 cells assessed as protection against virus induced cytopathic effect after 5 days by MTT assay; assay type: functional, cell-based, Human immunodeficiency virus type 2 (ISOLATE ROD); settings: Human immunodeficiency virus 2, MT4, 120 h; in short: as §2
[5] = Selectivity index, ratio of CC50 for human MT-4 cells to IC50 for HIV-1 3B infected in human MT-4 cells; assay type: functional, MT4; in short: as §1

SMILES	Ratio CC50/IC50 [1]	CC50 at 120 h [2]	IC50 [3]	IC50 [4]	Ratio CC50/IC50 [5]
Cc1cc(=O)oc2cc(-c3ccc(Cl)cc3)c(OS(=O)(=O)C(F)(F)F)cc12	<1	35.6 µg/mL (≈ 85.1 µM)	> 30.6 µg/mL	> 35.6 µg/mL	<1
Cc1cc(C)cc(-c2cc3oc(=O)cc(C)c3cc2-c2cc(C)cc(C)c2)c1	<1	14.4 µg/mL (≈ 39.1 µM)	4.57 µg/mL (≈ 12.4 µM)	> 14.4 µg/mL	3
CCOc1ccc(-c2cc3oc(=O)cc(C)c3cc2OS(=O)(=O)C(F)(F)F)cc1	<1	≥ 27.2 µg/mL	> 27.2 µg/mL	> 27.2 µg/mL	< 1
COc1ccc(-c2cc3oc(=O)cc(C)c3cc2OS(=O)(=O)C(F)(F)F)cc1	<1	≥ 10.6 µg/mL	> 10.6 µg/mL	> 10.6 µg/mL	<1
COc1ccc(-c2cc3oc(=O)cc(C)c3cc2-c2cccc(C)c2)cc1	<1	7.4 µg/mL (≈ 20.8 µM)	> 7.4 µg/mL	> 7.4 µg/mL	<1
Cc1cccc(-c2cc3oc(=O)cc(C)c3cc2OS(=O)(=O)C(F)(F)F)c1	<1	61.3 µg/mL (≈ 154 µM)	13.2 µg/mL (≈ 33.1 µM)	> 61.3 µg/mL	5
COc1cccc(-c2cc3oc(=O)cc(C)c3cc2OS(=O)(=O)C(F)(F)F)c1	<1	18.9 µg/mL (≈ 45.5 µM)	> 18.9 µg/mL	> 18.9 µg/mL	<1
Cc1ccnc2c1NC(=O)c1cccnc1N2C1CC1 [NEVIRAPINE]	<1	> 4 µg/mL		> 4 µg/mL	>80
Cc1cc(=O)oc2cc(-c3ccccc3)c(OS(=O)(=O)C(F)(F)F)cc12	<1	12.6 µg/mL (≈ 32.7 µM)	> 12.5 µg/mL	> 12.5 µg/mL	<1
COc1ccc(-c2cc3oc(=O)cc(C)c3cc2-c2ccc(OC)cc2)cc1	<1	11 µg/mL (≈ 29.5 µM)	> 11 µg/mL	> 11 µg/mL	<1
Cc1ccc(-c2cc3oc(=O)cc(C)c3cc2OS(=O)(=O)C(F)(F)F)cc1	<1	11 µg/mL (≈ 27.6 µM)	> 11 µg/mL	> 11 µg/mL	<1
Cc1cc(=O)oc2cc(-c3ccc(F)cc3)c(OS(=O)(=O)C(F)(F)F)cc12	<1	10.6 µg/mL (≈ 26.4 µM)	> 10.6 µg/mL	> 10.6 µg/mL	<1
Cc1cc(=O)oc2cc(OS(=O)(=O)C(F)(F)F)c(OS(=O)(=O)C(F)(F)F)cc12	<1	43.5 µg/mL (≈ 95.3 µM)	> 43.5 µg/mL	> 43.5 µg/mL	<1
Cc1cc(C)cc(-c2cc3oc(=O)cc(C)c3cc2OS(=O)(=O)C(F)(F)F)c1	<1	33.1 µg/mL (≈ 80.3 µM)	> 33.1 µg/mL	> 33.1 µg/mL	<1
Cc1cc(=O)oc2cc(-c3ccc(C(C)(C)C)cc3)c(OS(=O)(=O)C(F)(F)F)cc12	<1	10.3 µg/mL (≈ 23.3 µM)	> 10.3 µg/mL	> 10.3 µg/mL	<1
Cc1cn([C@H]2C[C@H](N=[N+]=[N-])[C@@H](CO)O2)c(=O)[nH]c1=O [ZIDOVUDINE]	>26596	> 25 µg/mL		0.00094 µg/mL (≈ 0.00352 µM)	>11363
COc1ccc(-c2cc3oc(=O)cc(C)c3cc2OS(=O)(=O)C(F)(F)F)c(OC)c1OC	<1	2.13 µg/mL (≈ 4.49 µM)	> 2.13 µg/mL	> 2.13 µg/mL	<1
COc1ccc(-c2cc3oc(=O)cc(C)c3cc2-c2cc(C)cc(C)c2)cc1	<1	2.08 µg/mL (≈ 5.61 µM)	> 2.08 µg/mL	> 2.08 µg/mL	<1
Cc1cc(=O)oc2cc(-c3ccc(C(F)(F)F)cc3)c(OS(=O)(=O)C(F)(F)F)cc12	<1	80.3 µg/mL (≈ 178 µM)	> 80.3 µg/mL	> 80.3 µg/mL	<1
Cc1cc(=O)oc2cc(-c3ccc(Cl)cc3)c(-c3ccc(Cl)cc3)cc12	<1	16 µg/mL (≈ 41.9 µM)	> 16 µg/mL	> 16 µg/mL	<1
COc1ccc(-c2cc3oc(=O)cc(C)c3cc2-c2ccc(Cl)cc2)cc1	<1	2.06 µg/mL (≈ 5.47 µM)	> 2.06 µg/mL	> 2.06 µg/mL	<1
CCOc1ccc(-c2cc3oc(=O)cc(C)c3cc2-c2ccc(OCC)cc2)cc1	<1	37.3 µg/mL (≈ 93.2 µM)	> 37.3 µg/mL	> 37.3 µg/mL	<1
COc1ccc(-c2cc3oc(=O)cc(C)c3cc2-c2ccc(F)cc2)cc1	<1	10.9 µg/mL (≈ 30.3 µM)	> 10.9 µg/mL	> 10.9 µg/mL	<1
Cc1cc(=O)oc2cc(-c3ccccc3)c(-c3ccccc3)cc12	<1	13.8 µg/mL (≈ 44.1 µM)	> 13.8 µg/mL	> 13.8 µg/mL	<1
